Here are results for 26 compounds from ChEMBL document CHEMBL1145986, “Dual protein farnesyltransferase-geranylgeranyltransferase-I inhibitors as potential cancer chemotherapeutic agents” (J Med Chem, 2003).

Structures are written as SMILES.

Assay [1] deals with T1, Protein farnesyltransferase (Homo sapiens, UniProt P49354+P49356). Put plainly: Concentration required to inhibit recombinant human farnesyltransferase (FTase) catalyzed incorporation of [3H]FPP into recombinant Ras-CVIM. Type of assay: protein-complex assay.
In assay [2] the target is T2, Geranylgeranyl transferase type I (Homo sapiens, UniProt P49354+P53609). Put plainly: Concentration required to inhibit recombinant human geranylgeranyl transferase type I (GGTase-I) catalyzed incorporation of [3H]GGPP to the C-terminus of human K-Ras. Type of assay: protein-complex assay. Summed up: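 Human GGTase-I transferring [3H]GGPP onto a biotinylated peptide matching the human K-Ras C-terminus. IC50 is the concentration giving 50% inhibition of incorporation. For the GGPP-competition check, IC50 was also determined at 20, 100 and 500 nM GGPP. Data with n > 2 are given as mean ± SEM.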

In assay [3] the target is T1, Protein farnesyltransferase. Put plainly: Inhibition of hDJ2 protein farnesylation. It is filed as functional. Summed up: (§1)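 PSN-1 pancreatic carcinoma cells were exposed to inhibitor for 24 h. Lysates were run on SDS-PAGE and Western blotted with antibodies to hDJ2, Rap1a or K-Ras. Unprocessed and prenylated forms were told apart by their different electrophoretic mobility.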

The target in assay [4] is Protein farnesyl/geranylgeranyl transferase (Homo sapiens, UniProt P49354+P49356+P53609). As to the kind of experiment: Inhibition of K-Ras processing, farnesylation and/or geranylgeranylation in human PSN1 cells. It is filed as functional, cell-based. Summed up: as §1
Assay [5] addresses T2, Geranylgeranyl transferase type I. As to the kind of experiment: Inhibition of Rap1a protein geranylgeranylation in human PSN1 cells. Type of assay: functional, cell-based. Summed up: as §1

Turning to `CCC1(c2cccc(Oc3cc(C(C)(N)c4cncn4C)ccc3C#N)c2)CCCCN(C)C1=O` (stereo unspecified), the IC50 in assay [1] came out at 0.38 nM; in assay [2], 5.1 nM.
On the same counts, the results for `N#Cc1ccc(Cn2ccnc2)cc1Oc1cccc(C2CCCCNC2=O)c1` (stereo unspecified) are 41 nM and 1200 nM.
Consider `CCC[C@@]1(c2cccc(Oc3cc([C@](C)(N)c4cncn4C)ccc3C#N)c2)CCCCN(C)C1=O`, for which the IC50 in assay [1] was found to be 0.46 nM; in assay [2], 2.9 nM. The figures for the EC50 in assay [3], in assay [4] and in assay [5] were 0.9 nM, 100 nM and 220 nM, respectively.
As to `CCC1(c2cccc(Oc3cc(C(C)(O)c4cncn4C)ccc3C#N)c2)CCCCN(C)C1=O` (stereo unspecified), the results for the IC50 in assay [1] and in assay [2] were 1.2 nM and 13 nM, respectively.
Regarding `CCC1(c2cccc(Oc3cc(C(N)c4cncn4C)ccc3C#N)c2)CCCCN(C)C1=O` (stereo unspecified), the figures for the IC50 in assay [1] and in assay [2] were 0.19 nM and 8 nM, respectively.
Turning to `CCCC[C@@]1(c2cccc(Oc3cc([C@](C)(N)c4cncn4C)ccc3C#N)c2)CCCCN(C)C1=O`, the IC50 in assay [1] stood at 0.12 nM; in assay [2], 1.4 nM. Also, the EC50 in assay [3] was determined as 4 nM; in assay [4], 320 nM; in assay [5], 250 nM.
Regarding `CN1CCCCC(c2cccc(Oc3cc(Cn4ccnc4)ccc3C#N)c2)C1=O` (stereo unspecified), the IC50 in assay [1] was determined as 61 nM; in assay [2], 560 nM.
On the same counts, the results for `CCC1(c2cccc(Oc3cc(C(=O)c4cncn4C)ccc3C#N)c2)CCCCN(C)C1=O` (stereo unspecified) are 1800 nM and 10000 nM.
Regarding `CC[C@@]1(c2cccc(Oc3cc([C@](C)(N)c4cncn4C)ccc3C#N)c2)CCCCN(C)C1=O`, the IC50 in assay [2] turned out to be 3.6 nM. The EC50 in assay [3] stood at 2.1 nM; in assay [4], 340 nM; in assay [5], 470 nM.
With `CCC1(c2cccc(Oc3cc(Cn4ccnc4)ccc3C#N)c2)CCCCN(C)C1=O` (racemic), the half-inhibitory concentration (IC50) in assay [1] is 3 nM; in assay [2] it was 7.2 nM.
On the same counts, the results for `CCC1(c2cccc(Oc3cc(Cn4ccnc4)ccc3C#N)c2)CCCCN(C(C)=O)C1` (stereo unspecified) are 1.9 nM and 8.9 nM.
On the same counts, the results for `CCC1(c2cccc(Oc3cc(C(O)c4cncn4C)ccc3C#N)c2)CCCCN(C)C1=O` (stereo unspecified) are 2 nM and 17 nM.
For `CC[C@]1(c2cccc(Oc3cc(Cn4ccnc4)ccc3C#N)c2)CCCCN(C)C1=O` the same measures were 5.3 nM and 25 nM.
For `CCC1(c2cccc(Oc3cc(Cn4ccnc4)ccc3C#N)c2)CCCCNC1` (stereo unspecified), the half-maximal inhibitory concentration (IC50) in assay [1] amounted to 100 nM; in assay [2] it was 280 nM.
For `CC[C@]1(c2cccc(Oc3cc([C@](C)(N)c4cncn4C)ccc3C#N)c2)CCCCN(C)C1=O` (stereo in doubt), the IC50 in assay [1] came to 1.5 nM; in assay [2], 4.5 nM. In addition, the 50% effective concentration (EC50) in assay [3] is 11 nM; in assay [4] it was 1900 nM; in assay [5], 720 nM.
On the same counts, the results for `CN1CCCC[C@@](C)(c2cccc(Oc3cc([C@](C)(N)c4cncn4C)ccc3C#N)c2)C1=O` are 0.41 nM, 30 nM, 26 nM, 3730 nM and 3990 nM.
For the compound `CCC1(c2cccc(Oc3cc(Cn4ccnc4)ccc3C#N)c2)CCCCNC1=O` (stereo unspecified), the IC50 in assay [1] came out at 1.3 nM; in assay [2], 20 nM.
On the same counts, the results for `CN1CCCC[C@@H](c2cccc(Oc3cc([C@](C)(N)c4cncn4C)ccc3C#N)c2)C1=O` are 11 nM and 92 nM.
In the case of `CN1CCCC[C@@](CC2CC2)(c2cccc(Oc3cc([C@](C)(N)c4cncn4C)ccc3C#N)c2)C1=O`, the IC50 in assay [1] stood at 0.3 nM; in assay [2] it was 2.1 nM. The EC50 stood at 1.5 nM in assay [3], 220 nM in assay [4] and 87 nM in assay [5].
`CN1CCCC[C@@](CCC(F)(F)F)(c2cccc(Oc3cc([C@](C)(N)c4cncn4C)ccc3C#N)c2)C1=O`: the IC50 was 0.19 nM in assay [1] and 2.5 nM in assay [2]. The EC50 in assay [3] was 3.1 nM; in assay [4], 207 nM; in assay [5], 47 nM.
On to `CCC1(c2cccc(Oc3cc(Cc4cncn4C)ccc3C#N)c2)CCCCN(C)C1=O` (stereo unspecified), for which the IC50 in assay [1] came out at 0.6 nM; in assay [2], 10 nM.
`CC[C@@]1(c2cccc(Oc3cc([C@@](C)(N)c4cncn4C)ccc3C#N)c2)CCCCN(C)C1=O` (stereo in doubt): the IC50 was found to be 0.36 nM in assay [1] and 13 nM in assay [2]. Besides, the EC50 stood at 6 nM in assay [3], 230 nM in assay [4] and 140 nM in assay [5].
On the same counts, the results for `CC[C@]1(c2cccc(Oc3cc([C@@](C)(N)c4cncn4C)ccc3C#N)c2)CCCCN(C)C1=O` are 7.6 nM, 54 nM, 120 nM, 8000 nM and 3200 nM.
For `CN1CCCC[C@@](CCC2CC2)(c2cccc(Oc3cc([C@](C)(N)c4cncn4C)ccc3C#N)c2)C1=O` the same measures were 0.18 nM, 0.81 nM, 11 nM, 1290 nM and above 1000 nM.
On to `CC[C@@]1(c2cccc(Oc3cc(Cn4ccnc4)ccc3C#N)c2)CCCCN(C)C1=O`, for which the IC50 was 1.4 nM in assay [1] and 5.8 nM in assay [2].
On to `CCC1(c2cccc(Oc3cc(Cc4cnc[nH]4)ccc3C#N)c2)CCCCN(C)C1=O` (stereo unspecified), for which the IC50 in assay [1] is 13 nM; in assay [2] it was 12 nM.
